ChEMBL document CHEMBL1821655, “Identification of SQ609 as a lead compound from a library of dipiperidines” (Bioorg Med Chem Lett, 2011)
In brackets after ≈: the same amount, converted by molar mass. Activity calls are given as the source filed them. The calls are words filed in the database; no cut-off is given here.

What was measured:
[1] = tested on: Mycobacterium tuberculosis; assay: Antimycobacterial activity against recombinant strain Mycobacterium tuberculosis Rv0341 by firefly luciferase reporter gene assay; type: functional, organism-based
Summary of the method: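 Recombinant Mtb carrying a promoter fused to firefly luciferase, which is activated and produces light when cell wall biosynthesis is inhibited. High-throughput luminescence read-out.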

[2] = tested on: Mycobacterium tuberculosis; assay: Antimycobacterial activity against Mycobacterium tuberculosis H37Rv ATCC 25618 after 10 to 14 days by microplate alamar blue assay; type: functional
[3] = tested on: Mycobacterium tuberculosis; assay: Antimycobacterial activity against Mycobacterium tuberculosis H37Rv infected in C3H/HeNCrlBR mouse assessed as prevention of body weight loss at 10 mg/kg, po administered 7 days after infection for 2 weeks measured after 10 to 15 days relative to control; type: functional, organism-based; parameters: dose 10 mg/kg
Summary of the method: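 Treatment began 7 days after infection: oral gavage once daily at 10 mg/kg for 2 wk. Body weights tracked from day 0 through day 21 and compared with uninfected mice and infected placebo-treated mice. Mortality was followed after therapy ended.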

[4] = tested on: J774.A1; assay: Cytotoxicity against mouse J774A1 cells assessed as cell aggregation at 4 ug/ml; type: cell-based
[5] = tested on: Mycobacterium tuberculosis; assay: Antimycobacterial activity against Mycobacterium tuberculosis pSMT1 infected in mouse J774A.1 ATCC TIB-67 cells assessed as inhibition of intracellular bacterial growth at MIC for 4 days followed by 3 days incubation in drug-free medium by luciferase reporter gene assay; type: functional
[6] = tested on: Mycobacterium tuberculosis; assay: Antimycobacterial activity against Mycobacterium tuberculosis pSMT1 infected in mouse J774A.1 ATCC TIB-67 cells assessed as viable bacterial count at 4 ug/ml for 4 days followed by 3 days incubation in drug-free medium by luciferase reporter gene assay; type: functional
[7] = tested on: Mycobacterium tuberculosis; assay: Antimycobacterial activity against Mycobacterium tuberculosis pSMT1 infected in mouse J774A.1 ATCC TIB-67 cells assessed as viable bacterial count at 0.125 ug/ml for 4 days followed by 3 days incubation in drug-free medium by luciferase reporter gene assay; type: functional
Summary of the method: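 Mtb-infected J774A.1 mouse macrophages exposed to drug for 4 days, then medium replaced with drug-free medium and cultures incubated 3 more days. Triplicate wells lysed on day 0 and day 7 and viable bacteria measured as relative light units. Isoniazid control at 0.125 μg/ml.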

Question: Which results are given for `OC1CCN(CC2CCN(CC(c3ccccc3)c3ccccc3)CC2)CC1`?
Answer: Activity [1]: Active; Activity [2]: Active; MIC [2]: 4 µg/mL (≈ 10.6 µM); Activity [3]: Active; Activity [4]: Toxic

Question: For `OC1CCN(CC2CCN(CC34CC5CC(CC(C5)C3)C4)CC2)CC1`, which Activity [1] is on record?
Answer: Active

Question: And the “inhibition (INH)” value [5]?
Answer: >90%

Question: And the Activity [2]?
Answer: Active

Question: And the MIC [2]?
Answer: 4 µg/mL (≈ 11.5 µM)

Question: What about the Activity [3] of the same molecule?
Answer: Active

Question: What about the Activity [6] of the same molecule?
Answer: 354 RLU

Question: `OC1CCN(CC2CCN(CC3CCCCCC3)CC2)CC1` was tested. Which MIC [2] did it give?
Answer: 14 µg/mL (≈ 45.4 µM)

Question: Which Activity [1] does the source give for `OC1CCN(CC2CCN(C3C4CC5CC(C4)CC3C5)CC2)CC1` (stereo not drawn) here?
Answer: Active

Question: What about the Activity [2] of the same molecule?
Answer: Active

Question: How did the MIC [2] turn out when `OCC1CCCN(CC2CCN(CC(c3ccccc3)c3ccccc3)CC2)C1` (stereo not drawn) was run?
Answer: 40 µg/mL (≈ 102 µM)

Question: How did the MIC [2] turn out when `c1ccc(CC2CCN(CC3CCN(CCC45CC6CC(CC(C6)C4)C5)CC3)CC2)cc1` was run?
Answer: 5 µg/mL (≈ 11.5 µM)

Question: How did the MIC [2] turn out when `CCC(CN1CCC(CN2CCC(O)CC2)CC1)c1ccccc1` (stereo not drawn) was run?
Answer: 8 µg/mL (≈ 24.2 µM)

Question: For `CC(C)=CCC/C(C)=C/CN1CCC(CN2CCC(Cc3ccccc3)CC2)CC1`, which MIC [2] is on record?
Answer: 20 µg/mL (≈ 48.9 µM)

Question: `OC1CCN(CC2CCN(CCOc3ccccc3)CC2)CC1` was tested. Which MIC [2] did it give?
Answer: 8 µg/mL (≈ 25.1 µM)

Question: With `c1ccc(CC2CCN(CC3CCN(CC45CC6CC(CC(C6)C4)C5)CC3)CC2)cc1` as the molecule, how does the MIC [2] read?
Answer: 10 µg/mL (≈ 23.8 µM)

Question: Which Activity [7] does the source give for `NNC(=O)c1ccncc1` [ISONIAZID] here?
Answer: 4 RLU

Question: `c1ccc(CC2CCN(CC3CCN(CC(c4ccccc4)c4ccccc4)CC3)CC2)cc1` was tested. Which MIC [2] did it give?
Answer: 11 µg/mL (≈ 24.3 µM)

Question: How did the MIC [2] turn out when `OC1CCN(CC2CCN(CCC34CC5CC(CC(C5)C3)C4)CC2)CC1` was run?
Answer: 15 µg/mL (≈ 41.6 µM)
